Reference: ChEMBL document CHEMBL4689842, “EUbOPEN Chemogenomics Library wave 1” (2021)
Where “and” joins values, the source holds several entries; their conditions need not be identical. Equal values may be shown once.

Columns and labels:
Type in all cases: toxicity, cell-based
U2OS [1] = assay: Incucyte cell viability with U2OS; details: human, 10 µM, compound concentration 10 uM; further: filed as whole numbers so only -1 and 0 and 1 occur
HEK-293T = assay: Incucyte cell viability with HEK293T; details: human, 10 µM, compound concentration 10 uM; further: filed as whole numbers so only -1 and 0 and 1 occur
Fibroblast = assay: Incucyte cell viability with human fibroblast; details: 10 µM, compound concentration 10 uM; further: filed as whole numbers so only -1 and 0 and 1 occur
U2OS [2] = assay: Multiplex assay against U2OS; details: human
Summary of the method: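 With compound added, live cells were imaged on a CQ1 microscope at 37°C and 5% CO2; staining with Hoechst33342, BioTracker Green Microtubule Cytoskeleton Dye, MitoTracker Red and Annexin V Alexa Fluor 680 had been done at seeding. The CellPathfinder machine-learning gating scheme split cells into Hoechst high-intensity objects or normal cells, normal cells into healthy, pyknosed or fragmented nuclei, and pyknosed cells into mitotic or apoptotic. The tubulin, mitochondrial-mass and membrane-permeability phenotypes are per cents of healthy-nucleus cells.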

[3] = 0 h, replicate number 2, timepoint 0 hours
[4] = 6 h, replicate number 1, timepoint 6 hours
[5] = 12 h, replicate number 1, timepoint 12 hours
[6] = 18 h, replicate number 1, timepoint 18 hours
[7] = 24 h, replicate number 1, timepoint 24 hours
[8] = 12 h, 1 µM, compound concentration 1 uM, replicate 1
[9] = 12 h, 1 µM, compound concentration 1 uM, replicate 2
[10] = 12 h, 10 µM, compound concentration 10 uM, replicate 1
[11] = 12 h, 10 µM, compound concentration 10 uM, replicate 2
[12] = 24 h, 1 µM, compound concentration 1 uM, replicate 1
[13] = 24 h, 1 µM, compound concentration 1 uM, replicate 2
[14] = 24 h, 10 µM, compound concentration 10 uM, replicate 1
[15] = 24 h, 10 µM, compound concentration 10 uM, replicate 2
[16] = 48 h, 10 µM, compound concentration 10 uM, replicate 1
[17] = 48 h, 10 µM, compound concentration 10 uM, replicate 2

Which results are given for `c1ccc(-c2oc3ncnc(NC[C@@H]4CCCO4)c3c2-c2ccccc2)cc1`?
Growth Rate (U2OS [1]; 0 h, replicate number 1, timepoint 0 hours): 1; Growth Rate (U2OS [1]; [3]): 0; Growth Rate (U2OS [1]; [4]): 1; Growth Rate (U2OS [1]; [5]): 0; Growth Rate (U2OS [1]; 12 h, replicate number 2, timepoint 12 hours): 1; Growth Rate (U2OS [1]; [6]): 0; Growth Rate (U2OS [1]; [7]): 0; Growth Rate (U2OS [1]; 24 h, replicate number 2, timepoint 24 hours): 1; Growth Rate (HEK-293T; [4]): 0; Growth Rate (HEK-293T; [5]): 0; Growth Rate (HEK-293T; [6]): 0; Growth Rate (HEK-293T; [7]): 0; Growth Rate (Fibroblast; [3]): 1; Growth Rate (Fibroblast; [4]): 0; Growth Rate (Fibroblast; [5]): 0; Growth Rate (Fibroblast; [6]): 0; Growth Rate (Fibroblast; [7]): 0; Population Apoptotic (%) (U2OS [2]; [8]): 68% and 50%; Population Fragmented Nuclei (%) (U2OS [2]; [8]): 4%; Population Healthy Nuclei (%) (U2OS [2]; [8]): 86% and 84%; Population Mitochondria Different-Phenotype (%) (U2OS [2]; [8]): 12% and 18%; Population Mitotic Cells (%) (U2OS [2]; [8]): 31% and 50%; Population Normal (%) (U2OS [2]; [8]): 98% and 95%; Population Pyknosed Nuclei (%) (U2OS [2]; [8]): 9% and 8%; Total Cell Count (U2OS [2]; [8]): 173 and 152; Population Apoptotic (%) (U2OS [2]; [9]): 66% and 25%; Population Fragmented Nuclei (%) (U2OS [2]; [9]): 6%; Population Healthy Nuclei (%) (U2OS [2]; [9]): 90%; Population Hoechst High Intensity Objects (%) (U2OS [2]; [9]): 10% and 18%; Population Mitochondria Different-Phenotype (%) (U2OS [2]; [9]): 17% and 35%; Population Mitotic Cells (%) (U2OS [2]; [9]): 33% and 75%; Population Normal (%) (U2OS [2]; [9]): 89% and 81%; Population Pyknosed Nuclei (%) (U2OS [2]; [9]): 7% and 4%; Total Cell Count (U2OS [2]; [9]): 137 and 107; Population Apoptotic (%) (U2OS [2]; [10]): 78%; Population Fragmented Nuclei (%) (U2OS [2]; [10]): 12%; Population Healthy Nuclei (%) (U2OS [2]; [10]): 64%; Population Hoechst High Intensity Objects (%) (U2OS [2]; [10]): 10%; Population Membrane Permeable-Phenotype (%) (U2OS [2]; [10]): 20%; Population Mitochondria Different-Phenotype (%) (U2OS [2]; [10]): 82%; Population Mitotic Cells (%) (U2OS [2]; [10]): 21%; Population Normal (%) (U2OS [2]; [10]): 89%; Population Pyknosed Nuclei (%) (U2OS [2]; [10]): 22%; Population Tubulin-Different-Phenotype (%) (U2OS [2]; [10]): 93%; Total Cell Count (U2OS [2]; [10]): 137; Population Apoptotic (%) (U2OS [2]; [11]): 87%; Population Fragmented Nuclei (%) (U2OS [2]; [11]): 14%; Population Healthy Nuclei (%) (U2OS [2]; [11]): 71%; Population Hoechst High Intensity Objects (%) (U2OS [2]; [11]): 6%; Population Membrane Permeable-Phenotype (%) (U2OS [2]; [11]): 34%; Population Mitochondria Different-Phenotype (%) (U2OS [2]; [11]): 56%; Population Mitotic Cells (%) (U2OS [2]; [11]): 12%; Population Normal (%) (U2OS [2]; [11]): 93%; Population Pyknosed Nuclei (%) (U2OS [2]; [11]): 14%; Population Tubulin-Different-Phenotype (%) (U2OS [2]; [11]): 95%; Total Cell Count (U2OS [2]; [11]): 61; Population Apoptotic (%) (U2OS [2]; [12]): 59% and 70%; Population Fragmented Nuclei (%) (U2OS [2]; [12]): 6%; Population Healthy Nuclei (%) (U2OS [2]; [12]): 79% and 90%; Population Hoechst High Intensity Objects (%) (U2OS [2]; [12]): 2% and 3%; Population Mitochondria Different-Phenotype (%) (U2OS [2]; [12]): 26% and 22%; Population Mitotic Cells (%) (U2OS [2]; [12]): 40% and 30%; Population Normal (%) (U2OS [2]; [12]): 97% and 96%; Population Pyknosed Nuclei (%) (U2OS [2]; [12]): 13% and 5%; Population Tubulin-Different-Phenotype (%) (U2OS [2]; [12]): 83%; Total Cell Count (U2OS [2]; [12]): 198 and 202; Population Fragmented Nuclei (%) (U2OS [2]; [13]): 4% and 8%; Population Healthy Nuclei (%) (U2OS [2]; [13]): 77% and 87%; Population Hoechst High Intensity Objects (%) (U2OS [2]; [13]): 6% and 8%; Population Mitochondria Different-Phenotype (%) (U2OS [2]; [13]): 19% and 29%; Population Normal (%) (U2OS [2]; [13]): 93% and 91%; Total Cell Count (U2OS [2]; [13]): 153 and 143; Population Apoptotic (%) (U2OS [2]; [14]): 82%; Population Fragmented Nuclei (%) (U2OS [2]; [14]): 8%; Population Healthy Nuclei (%) (U2OS [2]; [14]): 68%; Population Hoechst High Intensity Objects (%) (U2OS [2]; [14]): 12%; Population Membrane Permeable-Phenotype (%) (U2OS [2]; [14]): 34%; Population Mitochondria Different-Phenotype (%) (U2OS [2]; [14]): 74%; Population Mitotic Cells (%) (U2OS [2]; [14]): 17%; Population Normal (%) (U2OS [2]; [14]): 87%; Population Pyknosed Nuclei (%) (U2OS [2]; [14]): 23%; Population Tubulin-Different-Phenotype (%) (U2OS [2]; [14]): 95%; Total Cell Count (U2OS [2]; [14]): 138; Population Apoptotic (%) (U2OS [2]; [15]): 100%; Population Fragmented Nuclei (%) (U2OS [2]; [15]): 14%; Population Hoechst High Intensity Objects (%) (U2OS [2]; [15]): 10%; Population Membrane Permeable-Phenotype (%) (U2OS [2]; [15]): 21%; Population Mitochondria Different-Phenotype (%) (U2OS [2]; [15]): 56%; Population Mitotic Cells (%) (U2OS [2]; [15]): 0%; Population Normal (%) (U2OS [2]; [15]): 90%; Population Pyknosed Nuclei (%) (U2OS [2]; [15]): 16%; Population Tubulin-Different-Phenotype (%) (U2OS [2]; [15]): 81%; Total Cell Count (U2OS [2]; [15]): 60; Population Apoptotic (%) (U2OS [2]; [16]): 70%; Population Fragmented Nuclei (%) (U2OS [2]; [16]): 15%; Population Healthy Nuclei (%) (U2OS [2]; [16]): 57%; Population Hoechst High Intensity Objects (%) (U2OS [2]; [16]): 5%; Population Membrane Permeable-Phenotype (%) (U2OS [2]; [16]): 41%; Population Mitochondria Different-Phenotype (%) (U2OS [2]; [16]): 61%; Population Mitotic Cells (%) (U2OS [2]; [16]): 29%; Population Normal (%) (U2OS [2]; [16]): 94%; Population Pyknosed Nuclei (%) (U2OS [2]; [16]): 26%; Population Tubulin-Different-Phenotype (%) (U2OS [2]; [16]): 89%; Total Cell Count (U2OS [2]; [16]): 134; Population Apoptotic (%) (U2OS [2]; [17]): 77%; Population Fragmented Nuclei (%) (U2OS [2]; [17]): 12%; Population Healthy Nuclei (%) (U2OS [2]; [17]): 75%; Population Hoechst High Intensity Objects (%) (U2OS [2]; [17]): 10%; Population Membrane Permeable-Phenotype (%) (U2OS [2]; [17]): 62%; Population Mitochondria Different-Phenotype (%) (U2OS [2]; [17]): 27%; Population Mitotic Cells (%) (U2OS [2]; [17]): 22%; Population Normal (%) (U2OS [2]; [17]): 90%; Population Pyknosed Nuclei (%) (U2OS [2]; [17]): 12%; Population Tubulin-Different-Phenotype (%) (U2OS [2]; [17]): 72%; Total Cell Count (U2OS [2]; [17]): 80
